Measurements from ChEMBL document CHEMBL3091303, “1,3-Dialkyl-substituted tetrahydropyrimido[1,2-f]purine-2,4-diones as multiple target drugs for the potential treatment of neurodegenerative diseases” (Bioorg Med Chem, 2013).

Experiments:
[1] = biological target: T1, Adenosine receptor A1 (Rattus norvegicus) (UniProt P25099); assay: Displacement of [3H]CCPA from adenosine A1 receptor in rat brain cortex relative to control; format: tissue-based; set-up: concentration or dose not given beside the values; conditions: concentration not given here
T1 sequence (whole entry): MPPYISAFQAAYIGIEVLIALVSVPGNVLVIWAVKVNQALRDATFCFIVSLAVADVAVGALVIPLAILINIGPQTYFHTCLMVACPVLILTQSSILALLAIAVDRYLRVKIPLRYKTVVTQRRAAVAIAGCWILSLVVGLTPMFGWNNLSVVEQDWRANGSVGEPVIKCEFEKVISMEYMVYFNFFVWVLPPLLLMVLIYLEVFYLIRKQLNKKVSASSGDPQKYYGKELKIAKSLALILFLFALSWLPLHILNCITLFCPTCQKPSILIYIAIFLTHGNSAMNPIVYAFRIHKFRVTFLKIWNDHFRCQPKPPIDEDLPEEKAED
Procedure, shortened: (§1)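 Radioligand binding to rat A1 receptors in rat brain cortical membrane preparations. Values are given as Ki, or as % inhibition of radioligand binding at the indicated concentration.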

[2] = biological target: Adenosine receptor A2a (Rattus norvegicus, UniProt P30543); assay: Displacement of [3H]MSX-2 from adenosine A2A receptor in rat brain striatum; format: tissue-based
Sequence of Adenosine receptor A2a (Rattus norvegicus, UniProt P30543) (P30543 whole entry): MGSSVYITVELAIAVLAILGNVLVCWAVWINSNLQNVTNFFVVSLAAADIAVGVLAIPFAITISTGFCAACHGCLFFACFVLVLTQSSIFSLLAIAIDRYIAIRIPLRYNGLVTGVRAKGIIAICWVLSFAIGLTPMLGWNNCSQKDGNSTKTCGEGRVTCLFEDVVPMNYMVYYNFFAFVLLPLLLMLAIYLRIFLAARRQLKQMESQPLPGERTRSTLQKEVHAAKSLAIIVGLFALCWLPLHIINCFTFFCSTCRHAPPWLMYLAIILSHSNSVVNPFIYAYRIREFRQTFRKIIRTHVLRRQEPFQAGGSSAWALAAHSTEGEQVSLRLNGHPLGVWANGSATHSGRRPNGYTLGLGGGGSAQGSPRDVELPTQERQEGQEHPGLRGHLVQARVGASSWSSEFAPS

[3] = biological target: T2, MAO-B (amine oxidase [flavin-containing] B) (Homo sapiens, UniProt P27338); assay: Inhibition of human MAO-B at 10 uM relative to control
T2 sequence (P27338 whole entry): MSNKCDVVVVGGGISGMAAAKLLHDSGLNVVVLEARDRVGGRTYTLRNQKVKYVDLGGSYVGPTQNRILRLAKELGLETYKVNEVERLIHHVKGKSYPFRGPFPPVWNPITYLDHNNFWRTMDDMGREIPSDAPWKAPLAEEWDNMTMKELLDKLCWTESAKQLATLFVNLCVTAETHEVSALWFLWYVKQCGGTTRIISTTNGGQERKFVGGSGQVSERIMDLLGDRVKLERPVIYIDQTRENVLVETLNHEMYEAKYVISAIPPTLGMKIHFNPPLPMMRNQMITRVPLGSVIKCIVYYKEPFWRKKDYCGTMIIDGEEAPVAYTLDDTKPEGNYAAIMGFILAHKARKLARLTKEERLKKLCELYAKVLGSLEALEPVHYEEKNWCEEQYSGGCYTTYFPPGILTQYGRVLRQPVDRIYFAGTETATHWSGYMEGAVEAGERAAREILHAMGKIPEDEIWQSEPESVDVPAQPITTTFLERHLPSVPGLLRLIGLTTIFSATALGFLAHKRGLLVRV
Procedure, shortened: (§2)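 Human MAO-A and MAO-B inhibition, screened first at a test concentration of 10 µM.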

[4] = biological target: T3, Adenosine receptor A1 (Rattus norvegicus, UniProt P25099); assay: Displacement of [3H]CCPA from adenosine A1 receptor in rat brain cortex; format: tissue-based; procedure, shortened: as §1
T3 sequence (P25099 whole entry): T1 sequence (whole entry)

[5] = biological target: T4, Adenosine receptor A2b (Homo sapiens) (UniProt P29275); assay: Displacement of [3H]PSB-603 from human adenosine A2B receptor relative to control; set-up: concentration or dose not given beside the values; conditions: concentration not given here
T4 sequence (whole entry): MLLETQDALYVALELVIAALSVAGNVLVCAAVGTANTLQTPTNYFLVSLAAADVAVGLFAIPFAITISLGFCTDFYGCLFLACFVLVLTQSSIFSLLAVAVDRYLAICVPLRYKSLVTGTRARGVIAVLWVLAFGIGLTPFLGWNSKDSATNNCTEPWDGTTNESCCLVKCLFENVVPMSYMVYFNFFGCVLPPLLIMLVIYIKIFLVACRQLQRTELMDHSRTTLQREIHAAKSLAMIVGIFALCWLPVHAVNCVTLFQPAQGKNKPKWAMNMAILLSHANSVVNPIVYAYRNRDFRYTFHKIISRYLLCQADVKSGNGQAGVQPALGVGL

[6] = biological target: T5, Amine oxidase [flavin-containing] B (Homo sapiens, UniProt P27338); assay: Inhibition of human MAO-B
T5 sequence (P27338 whole entry): T2 sequence (P27338 whole entry)

[7] = biological target: T6, MAO-A (amine oxidase [flavin-containing] A) (Homo sapiens, UniProt P21397); assay: Inhibition of human MAO-A at 10 uM relative to control; procedure, shortened: as §2
T6 sequence (P21397 whole entry): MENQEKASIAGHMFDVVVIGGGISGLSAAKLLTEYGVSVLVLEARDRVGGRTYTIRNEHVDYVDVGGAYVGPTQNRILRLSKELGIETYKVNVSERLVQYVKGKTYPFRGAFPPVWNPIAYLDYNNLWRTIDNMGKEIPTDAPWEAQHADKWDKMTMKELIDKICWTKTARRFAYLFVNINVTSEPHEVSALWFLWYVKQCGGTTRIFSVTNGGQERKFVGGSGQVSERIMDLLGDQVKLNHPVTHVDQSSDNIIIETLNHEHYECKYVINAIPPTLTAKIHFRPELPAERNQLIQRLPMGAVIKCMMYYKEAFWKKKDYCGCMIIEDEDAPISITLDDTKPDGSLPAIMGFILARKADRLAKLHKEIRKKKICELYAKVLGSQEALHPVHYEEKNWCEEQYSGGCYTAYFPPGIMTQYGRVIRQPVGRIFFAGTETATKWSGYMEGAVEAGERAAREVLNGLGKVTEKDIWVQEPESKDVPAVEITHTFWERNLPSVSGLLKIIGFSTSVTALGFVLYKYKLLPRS

[8] = biological target: T7, Adenosine receptor A3 (Homo sapiens) (UniProt P0DMS8); assay: Displacement of [3H]PSB-11 from human adenosine A3 receptor expressed in CHO cells relative to control; format: cell-based; set-up: concentration or dose not given beside the values; conditions: concentration not given here
T7 sequence (whole entry): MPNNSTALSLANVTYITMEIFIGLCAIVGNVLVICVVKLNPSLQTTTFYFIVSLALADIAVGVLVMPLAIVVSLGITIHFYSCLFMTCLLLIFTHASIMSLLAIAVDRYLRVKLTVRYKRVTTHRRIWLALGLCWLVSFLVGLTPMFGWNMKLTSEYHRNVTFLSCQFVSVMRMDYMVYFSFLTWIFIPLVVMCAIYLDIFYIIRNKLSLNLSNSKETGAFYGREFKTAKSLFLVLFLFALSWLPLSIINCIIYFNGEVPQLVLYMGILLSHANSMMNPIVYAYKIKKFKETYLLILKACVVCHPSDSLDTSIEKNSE

[9] = biological target: T8, Adenosine receptor A3 (Homo sapiens, UniProt P0DMS8); assay: Displacement of [3H]PSB-11 from human adenosine A3 receptor expressed in CHO cells; format: cell-based
T8 sequence (P0DMS8 whole entry): T7 sequence (whole entry)

[10] = biological target: T9, Amine oxidase [flavin-containing] A (Homo sapiens, UniProt P21397); assay: Inhibition of human MAO-A; procedure, shortened: as §2
T9 sequence (P21397 whole entry): T6 sequence (P21397 whole entry)

[11] = biological target: T10, Adenosine receptor A2b (Homo sapiens, UniProt P29275); assay: Displacement of [3H]PSB-603 from human adenosine A2B receptor
T10 sequence (P29275 whole entry): T4 sequence (whole entry)

[12] = biological target: T11, Adenosine receptor A1 (Homo sapiens, UniProt P30542); assay: Displacement of [3H]CCPA from human adenosine A1 receptor expressed in CHO cells; format: cell-based
T11 sequence (P30542 whole entry): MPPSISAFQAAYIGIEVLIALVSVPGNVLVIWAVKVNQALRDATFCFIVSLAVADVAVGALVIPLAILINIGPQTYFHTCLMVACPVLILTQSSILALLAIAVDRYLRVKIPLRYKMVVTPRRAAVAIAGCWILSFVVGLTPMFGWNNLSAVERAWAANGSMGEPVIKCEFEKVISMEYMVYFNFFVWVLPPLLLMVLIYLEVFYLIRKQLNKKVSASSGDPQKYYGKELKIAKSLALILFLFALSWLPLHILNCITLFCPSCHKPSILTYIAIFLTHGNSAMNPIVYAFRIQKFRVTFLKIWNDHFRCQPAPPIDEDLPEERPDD
Procedure, shortened: (§3)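 Radioligand binding to human receptors recombinantly expressed in Chinese hamster ovary (CHO) cells. Results are Ki, or % inhibition of radioligand binding at the indicated concentration.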

[13] = biological target: Adenosine receptor A2a (Homo sapiens, UniProt P29274); assay: Displacement of [3H]MSX-2 from human adenosine A2A receptor expressed in CHO cells; format: cell-based; procedure, shortened: as §3
Sequence of Adenosine receptor A2a (Homo sapiens, UniProt P29274) (P29274 whole entry): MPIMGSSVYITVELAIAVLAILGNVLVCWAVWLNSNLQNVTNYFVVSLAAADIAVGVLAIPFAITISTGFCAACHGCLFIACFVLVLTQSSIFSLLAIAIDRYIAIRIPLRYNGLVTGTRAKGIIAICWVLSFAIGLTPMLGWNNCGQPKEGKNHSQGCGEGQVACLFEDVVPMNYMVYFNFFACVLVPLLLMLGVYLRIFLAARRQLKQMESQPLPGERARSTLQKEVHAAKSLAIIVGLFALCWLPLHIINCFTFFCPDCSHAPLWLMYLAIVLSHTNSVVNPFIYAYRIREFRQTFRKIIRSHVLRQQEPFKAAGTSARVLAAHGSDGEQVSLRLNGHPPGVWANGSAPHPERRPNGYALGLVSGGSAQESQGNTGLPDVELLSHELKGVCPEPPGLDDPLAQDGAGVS

Row | SMILES | inhibition [1] [%] | Ki [2] [µM] | inhibition at 10 µM [3] [%] | Ki [4] [µM] | inhibition [5] [%] | IC50 [6] [µM] | inhibition at 10 µM [7] [%] | inhibition [8] [%] | Ki [9] [µM] | IC50 [10] [µM] | Ki [11] [µM] | Ki [12] [µM] | Ki [13] [µM]
1 | Cn1c(=O)c2c(nc3n2CCCN3CC(=O)N2CCN(Cc3ccccc3)CC2)n(C)c1=O | 0 | 14 | 55 | > 1.5 | -7 | 10 | 4 | 23 | > 0.3 | > 10 | > 0.3 | – | –
2 | CCn1c(=O)c2c(nc3n2CCCN3c2ccc(O)cc2)n(CC)c1=O | 30 | 10.9 | 56 | > 10 | 22 | 10 | 11 | 29 | > 10 | > 10 | > 1 | – | –
3 | C#CCn1c(=O)c2c(nc3n2CCCN3CCc2cccs2)n(C)c1=O | – | 0.71 | 17 | 0.99 | 16 | > 10 | – | 20 | > 1 | – | > 1 | 1.41 | 0.317
4 | C#CCn1c(=O)c2c(nc3n2CCCN3Cc2ccccc2OC)n(C)c1=O | – | 0.641 | – | 1.06 | 16 | 1.8 | 4 | – | 4.41 | > 10 | > 1 | 0.605 | 0.417
5 | Cn1c(=O)c2c(nc3n2CCCN3c2ccc(Cl)c(Cl)c2)n(C)c1=O | 28 | 4.7 | 50 | > 10 | 3 | 10 | 12 | 12 | > 1 | > 10 | > 1 | – | –
6 | C#CCn1c(=O)c2c(nc3n2CCCN3c2ccc(F)cc2)n(C)c1=O | – | 1.94 | 17 | 1.19 | 7 | > 10 | – | 22 | > 10 | – | > 1 | 3.61 | 2.12
7 | Cn1c(=O)c2c(nc3n2CCCN3CCc2ccc(Cl)cc2)n(C)c1=O | – | 0.515 | – | 3.03 | 8 | 0.624 | 4 | 38 | > 10 | > 10 | > 1 | – | 5.61
8 | C#CCn1c(=O)c2c(nc3n2CCCN3Cc2ccccc2)n(C)c1=O | – | 0.533 | – | 0.135 | – | 3.76 | 5 | 34 | > 10 | > 10 | 3.52 | 0.249 | 0.253
9 | Cn1c(=O)c2c(nc3n2CCCN3CCc2ccc(Cl)c(Cl)c2)n(C)c1=O | – | 0.78 | – | 7.24 | 10 | 0.0869 | -2 | 23 | > 10 | > 10 | > 1 | – | 5.25
10 | C#CCn1c(=O)c2c(nc3n2CCCN3CC2CCCO2)n(C)c1=O (stereo unspecified) | – | 1.43 | 30 | 0.169 | 6 | > 10 | – | 9 | > 10 | – | > 1 | 1.15 | 1.11

Compounds with a lower Ki [2], results first:

Row | inhibition [1] [%] | Ki [2] [µM] | inhibition at 10 µM [3] [%] | Ki [4] [µM] | inhibition [5] [%] | IC50 [6] [µM] | inhibition at 10 µM [7] [%] | inhibition [8] [%] | Ki [9] [µM] | IC50 [10] [µM] | Ki [11] [µM] | Ki [12] [µM] | Ki [13] [µM] | SMILES
11 | – | 0.288 | 25 | 3.14 | 8 | > 10 | – | 13 | > 1 | – | > 1 | 4.4 | 0.508 | C#CCn1c(=O)c2c(nc3n2CCCN3CCc2ccc(OC)cc2)n(C)c1=O
12 | – | 0.361 | 26 | 0.515 | – | > 10 | – | 25 | > 10 | – | 17.1 | 2.36 | 0.311 | C#CCn1c(=O)c2c(nc3n2CCCN3C2CCCCC2)n(C)c1=O
13 | – | 0.276 | 37 | 0.501 | 12 | > 10 | – | 28 | > 10 | – | > 10 | 8.26 | 0.346 | C#CCn1c(=O)c2c(nc3n2CCCN3CCc2ccc(O)cc2)n(C)c1=O
14 | – | 0.166 | – | 1.76 | 1 | 1.35 | -4 | 43 | > 10 | > 10 | > 1 | – | 1.35 | Cn1c(=O)c2c(nc3n2CCCN3CCc2cccc(Cl)c2)n(C)c1=O
15 | – | 0.38 | 19 | 1.07 | – | > 10 | – | 13 | > 10 | – | 3.97 | 0.866 | 0.231 | C#CCn1c(=O)c2c(nc3n2CCCN3C2CCC2)n(C)c1=O
16 | – | 0.498 | 33 | 0.219 | -5 | > 10 | – | 5 | > 0.1 | – | > 1 | 1.87 | 0.51 | C#CCn1c(=O)c2c(nc3n2CCCN3CC2CCCCC2)n(C)c1=O
